# Experimental data from article PMC12750372 (Acta Pharmaceutica Sinica. B, 2025).
# How the values were obtained:
# HEK 293T cells [1] = test: Cell uptake by flow cytometry of FITC-labeled peptides; assay type: cell-based
# Outline: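 Suspended HEK 293T cells (3 × 10^5, DMEM with 10% FBS) were mixed with FITC-labeled peptides in DMEM (0.1% DMSO) at final 1, 10 and 20 μmol/L for 30 min at room temperature in the dark. They were spun at 500×g, washed in staining buffer, resuspended and run on a flow cytometer. Mean fluorescence from two independent experiments was normalized to a reference stapled peptide at 20 μmol/L.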
# [2] = tested on: CREB-mediated gene transcription; test: CREB Renilla luciferase; assay type: cell-based; settings: read-out: CREB inhibition IC50; inhibition of CREB-mediated gene transcription in HEK 293T cells, CRE-RLuc, 30 min peptide then Fsk 10 μmol/L for 5 h
# Outline: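 HEK 293T cells were transfected for 3 h with 2 μg pCRE-RLuc (Renilla luciferase driven by three CRE copies) by lipofection, then replated overnight. Peptides at graded concentrations were added for 30 min before forskolin (10 μmol/L), then incubated 5 h at 37 °C. Lysate Renilla luciferase was normalized to well protein (RLU/μg) and expressed as % CREB activity. IC50 came from nonlinear regression.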
# HEK 293T cells [3] = test: Cell uptake by confocal microscopy of FITC-labeled peptides; assay type: cell-based; settings: FITC-labeled peptides at 10 μmol/L, 4 h
# Outline: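 HEK 293T cells attached overnight, then received FITC-labeled peptides in DMEM (0.1% DMSO) at final 1, 10 and 20 μmol/L for 4 h at 37 °C, 5% CO2. After three PBS washes, cells were DAPI-stained (10 μg/mL, 10 min), washed, methanol-fixed 5 min and imaged by multiphoton laser scanning microscopy. The αB helix of KID served as control peptide.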
# [4] = tested on: CREB-mediated transcription; settings: read-out: IC50 in CREB Renilla luciferase reporter assay; cited from earlier work
# KIX/KID interaction = settings: up to 50 μmol/L; cited from earlier work
Structure (SMILES),Fold increase of cell uptake compared to linear L3 and stapled S1 (HEK 293T cells [1]),IC50 [2],Cell uptake by confocal imaging (HEK 293T cells [3]),IC50 [4],Inhibition of the KIX/KID interaction (in words) (KIX/KID interaction)
CC(=O)N[C@@H](Cc1ccc(O)cc1)CN(CC(=O)N[C@@H](CCCCN)CN(CC(=O)N[C@@H](Cc1ccccc1)CN(CC(=O)N[C@H]1CCCCNc2c(F)c(F)c(c(F)c2F)Sc2c(F)c(F)c(c(F)c2F)Sc2c(F)c(F)c(c(F)c2F)NCCCC[C@@H](CN(CC(=O)N[C@@H](C)CN(CC(N)=O)S(C)(=O)=O)S(C)(=O)=O)NC(=O)CN(S(=O)(=O)CC(C)C)C[C@H](CC(C)C)NC(=O)CN(S(=O)(=O)CCN)C1)S(=O)(=O)CC(C)C)S(=O)(=O)CCN)S(C)(=O)=O [Compound S3],~4 fold,66 µM,significant cell uptake,,
O=C(Nc1ccc(Cl)cc1)c1cc2ccccc2cc1OP(=O)(O)O [KG-501],,,,5.4 µM,no significant inhibition
